Assay [1] is described as follows: S. cerevisiae growth inhibition in permissive medium (OD615), pilot counter-assay for S. cerevisiae lifespan shortening project, permissive growth control (AID 705;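 active = growth inhibition above 25% in both replicates, a cutoff set 3 SD above the mean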). The settings on record: OD615, 24 h, at 10 µM, active compounds read high. In a few lines:
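System: Engineered DeaD yeast | Buffer or medium: SC raffinose/galactose permissive medium | Incubation: Cells pre-grown 4 h, then 24 h compound exposure, 30 °C humidified | Measured by: Absorbance (optical density) at 615 nm | Read-out: Reduction in yeast growth (OD615)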

The nature of assay [2]: S. cerevisiae growth inhibition in restrictive medium, OD615, pilot screen, restrictive growth control, yeast lifespan reduction project (AID 706;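 active = growth inhibition above a set limit, 3 SD over mean compound inhibition, in both replicates, cut at about 43% in these data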;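 note: modified DeaD lifespan yeast strain shifted to restrictive glucose medium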). The settings on record: OD615, 48 h, at 10 µM, active compounds read high. The essentials:
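Material: modified S. cerevisiae; Medium: glucose-based CSMM-D restrictive medium; Compound dosing: one concentration, 10 µM final, 0.25% DMSO; Incubation: 48 h compound exposure at 30 °C; Measured by: OD615.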

The nature of assay [3]: doxorubicin toxicity protection in MRP-1 cells – H69AR cells, CellTiter-Glo, duplicate, MRP-1 activator project, pilot screen (AID 807).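 Note: compound pretreatment 18-22 h then 72 h combined with doxorubicin; 0% = doxorubicin alone and 100% = vehicle without doxorubicin.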 The settings on record: H69AR viability with doxorubicin, CellTiter-Glo luminescence; at 10 µM; active compounds read high.
Assay [4] can be described thus: viability of HCT116 without oncogenic beta-catenin – human colon tumor cells, pilot screen (AID 823;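 active = cell viability at or below a set limit in both duplicate runs, the limit being the all-compound median minus 4 SD, cut at about 23% in these data, passing the limit was not always enough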;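 note: 0% = wells killed by 20 µM Hyamine and 100% = untreated DMSO cell wells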). The settings on record: HCT116 beta-catenin knockout viability, CellTiter-Glo, 60 h; at 10 µM; active compounds read low.
Assay [5] in a line: viability of PTEN-null HCT116 cells – cell-based, HCT116 clonal line, CellTiter-Glo, pilot screen (AID 824;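 active = viability at or below 27.92% in each of two runs, the all-compound median minus 4 SD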;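 note: 0% = 20 µM Hyamine control and 100% = vehicle cell control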). The settings on record: HCT116 PTEN-deleted viability, 60 h, at 10 µM, active compounds read low.
Assay [6] in a line: RAM pathway blockade in budding yeast – dse1pr::URA3 reporter, 5-FOA selection, pilot screen (AID 869;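 active = inhibition over a set limit, the all-compound mean plus 3 SD, in both replicate runs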;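 note: 0% = DMSO wells with no growth and 100% = 10 µM 1-NA-PP1 with full growth; RAM network block rescues cells from 5-FOA so hits raise OD615 growth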). The settings on record: S. cerevisiae dse1pr::URA3 5-FOA growth, OD615, 2 d; at 10 µM; active compounds read high; strain carries analog-sensitive mutant Cbk1 kinase.
The nature of assay [7]: RAM signaling pathway blockade in yeast – S. cerevisiae, Pdr1DBD-CYC8 efflux-inhibited sensitized strain, primary screen (AID 1298;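 active = RAM network inhibition above 8.4% in each of two replicates, 3 SD over the compound average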;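 note: 0% = DMSO untreated cells without growth and 100% = 10 µM 1-NA-PP1 full growth; higher means more yeast growth rescued from 5-FOA killing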). The settings on record: S. cerevisiae cbk1-as DSE1-URA3 strain, 5-FOA growth OD615, 2 d; at 50 µM; active compounds read high.

Values without a mark were called inactive. Inconclusive results are not listed. Activity calls are given as the source filed them.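 Rule for the calls, unless noted: active = viability increase at or above a cutoff of the median across tested compounds plus 3 SD (cut at about 8.5% in these data, passing the limit was not always enough); inconclusive = some gains above the cutoff, reason not given; inactive = the rest.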

In the case of `Cc1c(C#N)c2ccccc2n1CC(=O)NCCc1c[nH]c2ccccc12`, the growth inhibition was -12.2% in assay [1] and 5.17% in assay [2]. Moreover, in assay [3], the viability increase is -6.08%. Also, the viability is 52.7% in assay [4] and 64.3% in assay [5]. Also, the inhibition in assay [6] is 3.73%. For the same molecule, in assay [7], the RAM network inhibition is 8.41%.
In the case of `CC(=O)Nc1ccc(S(=O)(=O)N2CCN(c3ccc(C)c(Cl)c3)CC2)cc1`, the growth inhibition was -14.6% in assay [1] and 6.34% in assay [2]. In assay [3], the viability increase was 0.47%. The viability was 98.3% in assay [4] and 85.4% in assay [5]. Further, in assay [6], the inhibition is 1.71%. In assay [7], the RAM network inhibition is 1.14%.
In the case of `Nc1ccc(-c2nc3ccccc3[nH]2)cc1`, the growth inhibition in assay [1] was -6.98%; in assay [2] it was -10.1%. Also, in assay [3], the viability increase was -3.12%. Further, the viability is 97.3% in assay [4] and 87.8% in assay [5]. Further, the inhibition in assay [6] was 2.31%. The RAM network inhibition in assay [7] is 4.57%.
`CCCc1ncc(C(O)c2cccc(OC)c2OC)n1C` (stereo unspecified): the growth inhibition was -11% in assay [1] and -23% in assay [2]. Besides, the viability increase in assay [3] is -2.63%. Besides, the values for the viability in assay [4] and in assay [5] were 95.9% and 94.4%, respectively. Moreover, the inhibition in assay [6] is 0.71%. In assay [7], the RAM network inhibition is 1.45%.
As to `CCOC(=O)C(C(=O)OCC)c1cc(Br)c2noc3c2c1C(=O)c1ccccc1-3`, the growth inhibition in assay [1] was -15.6%; in assay [2], -3.25%. Moreover, in assay [3], the viability increase was -8.25%. The viability in assay [4] was 1.06% (active); in assay [5], 1.23% (active). Further, the inhibition in assay [6] is 1.65%. Also, the RAM network inhibition in assay [7] was 1.87%.
For the molecule `CCOC(=O)N1CCN(C(=O)C(NC(=O)C2CCC(C)CC2)C(C)C)CC1` (stereo unspecified), the growth inhibition in assay [1] was 10.9%; in assay [2], 7.68%. In assay [3], the viability increase was -0.76%. Also, the viability in assay [4] is 101%; in assay [5] it was 99.9%. In assay [6], the inhibition was -0.215%. Besides, the RAM network inhibition in assay [7] was -0.98%.
For `CCOC(=O)NC(Nc1cc(C)ccn1)(C(F)(F)F)C(F)(F)F`, the growth inhibition in assay [1] was 0.885%; in assay [2], -3.62%. Besides, the viability increase in assay [3] is -1.93%. For the same molecule, the viability in assay [4] is 104%; in assay [5] it was 100%. Also, the inhibition in assay [6] is 0.28%. In addition, the RAM network inhibition in assay [7] is -1.18%.
`O=C(CN1c2cccc3cccc(c23)S1(=O)=O)NCc1ccc2c(c1)OCO2`: the growth inhibition in assay [1] is -1.29%; in assay [2], -6.94%. For the same molecule, the viability increase in assay [3] is -3.03%. In addition, the viability in assay [4] is 89.2%; in assay [5] it was 82.6%. Moreover, in assay [6], the inhibition is 1.05%. The RAM network inhibition in assay [7] is 5.12%.
Turning to `O=C1CC(c2ccco2)CC(O)=C1C=NCCO` (stereo unspecified), the growth inhibition in assay [1] was -12.7%; in assay [2], -1.73%. Further, the viability increase in assay [3] was 0.27%. Moreover, the viability in assay [4] was 104%; in assay [5] it was 105%. In addition, the inhibition in assay [6] was 1.79%. In assay [7], the RAM network inhibition was 3.26%.
Turning to `O=C(O)CC1SC(=Nc2ccccc2)N(c2ccccc2)C1=O` (stereo unspecified), the values for the growth inhibition in assay [1] and in assay [2] were -21.4% and -13.2%, respectively. Also, the viability increase in assay [3] is -1.21%. Also, the viability in assay [4] is 98.1%; in assay [5] it was 99.4%. In addition, the inhibition in assay [6] was 1.24%. Also, in assay [7], the RAM network inhibition was 2.93%.
As for `CCn1c(SCC(=O)NCC2CCCO2)nc2c(c1=O)SC(C)C2` (stereo unspecified), the growth inhibition was -2.03% in assay [1] and -29.9% in assay [2]. In assay [3], the viability increase was -1.87%. Further, the viability in assay [4] was 103%; in assay [5], 98%. Moreover, the inhibition in assay [6] is 0.93%. Besides, the RAM network inhibition in assay [7] was 2.66%.
With `CCOC(=O)c1nc2ccccc2s1`, the values for the growth inhibition in assay [1] and in assay [2] were -4.63% and -15.7%, respectively. For the same molecule, the viability increase in assay [3] was -2.72%. In addition, the viability was 99.2% in assay [4] and 97.4% in assay [5]. In assay [6], the inhibition is 1.02%. Besides, the RAM network inhibition in assay [7] was 1.61%.
Take `CCOC(=O)c1ccc(NC(=O)c2nn(C)cc2Br)cc1`: the values for the growth inhibition in assay [1] and in assay [2] were -7.53% and -10.1%, respectively. In addition, the viability increase in assay [3] was -1.34%. In addition, the results for the viability in assay [4] and in assay [5] were 101% and 105%, respectively. For the same molecule, the inhibition in assay [6] is 0.925%. Besides, in assay [7], the RAM network inhibition was 6.88%.
Take `COc1cc(SC)ccc1C(=O)Nc1ccc2c(c1)CCN2S(C)(=O)=O`: the growth inhibition is -4.62% in assay [1] and -7.36% in assay [2]. The viability increase in assay [3] is 0.15%. For the same molecule, the viability was 100% in assay [4] and 94.2% in assay [5]. Also, the inhibition in assay [6] is 3.22%. In assay [7], the RAM network inhibition was 4.39%.
Take `Cc1[nH]n2c(=O)c3c(nc2c1-c1ccc(Cl)cc1)CCC3`: the growth inhibition in assay [1] is -14.1%; in assay [2], -8.77%. Besides, the viability increase in assay [3] is -2.32%. The viability in assay [4] is 22.5% (active); in assay [5], 26.8% (active). Moreover, the inhibition in assay [6] is 1.88%. Further, the RAM network inhibition in assay [7] is 6.65%.
Regarding `Cc1cc(C)nc(/N=C2\NC(=O)CC(C(=O)O)N2CCc2c[nH]c3ccccc23)n1` (stereo unspecified), the growth inhibition in assay [1] was -0.875%; in assay [2], -4.41%. In addition, the viability increase in assay [3] is -2.04%. The viability was 93.3% in assay [4] and 84.1% in assay [5]. Besides, the inhibition in assay [6] was 0.67%. Besides, in assay [7], the RAM network inhibition was -0.83%.
Consider `Cc1ccc(SCC(=O)NCC(C)C)cc1`, for which the growth inhibition in assay [1] is -0.86%; in assay [2], 6.93%. Besides, the viability increase in assay [3] was 0.66%. Moreover, the viability in assay [4] was 97.1%; in assay [5], 102%. Besides, the inhibition in assay [6] was 0.42%. In addition, in assay [7], the RAM network inhibition is 0.68%.
With `COc1ccc(C2C(C(=O)N3CCCCC3)c3ccccc3C(=O)N2C)cc1` (stereo unspecified), the growth inhibition in assay [1] was -2.93%; in assay [2] it was -8.27%. For the same molecule, the viability increase in assay [3] is -2.9%. The viability is 92.3% in assay [4] and 91.2% in assay [5]. Moreover, the inhibition in assay [6] was 0.375%. The RAM network inhibition in assay [7] was 2.69%.

The values are drawn from PubChem BioAssay.
